Experimental data taken from ChEMBL document CHEMBL4130549, “Synthesis and bioactivities study of new antibacterial peptide mimics: The dialkyl cationic amphiphiles” (Eur J Med Chem, 2018).
Calls of active or inactive are those of the source.

Experiments:
[1] = tested on: Staphylococcus aureus; assay: Antibacterial activity against Staphylococcus aureus ATCC 29213 after 16 to 20 hrs by broth microdilution method; assay type: functional
Method in brief: (§1)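 CLSI broth microdilution in cation-adjusted Mueller-Hinton broth. A 4-6 h culture was diluted to about 10⁶ CFU/mL and mixed 1:1 with twofold compound dilutions (256–0.5 µg/mL before mixing) prepared from aqueous stocks. Plates were incubated at 37 °C for 16-20 h. Each concentration was tested in duplicate, and the experiment was repeated at least twice.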

[2] = tested on: Enterococcus faecalis; assay: Antibacterial activity against Enterococcus faecalis after 16 to 20 hrs by broth microdilution method; assay type: functional
Method in brief: (§2)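 Broth microdilution per CLSI in cation-adjusted Mueller-Hinton broth; 4-6 h cultures (~10⁸ CFU/mL) diluted to ~10⁶ CFU/mL and mixed 1:1 with twofold dilutions of water-dissolved compound (256 to 0.5 µg/mL). Incubated 16-20 h at 37 °C; MIC read visually. Each concentration run in duplicate, whole experiment repeated at least twice. MRSA, KPC and NDM-1 strains were clinical isolates.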

[3] = tested on: Escherichia coli; assay: Antibacterial activity against Escherichia coli ATCC 25922 after 16 to 20 hrs by broth microdilution method; assay type: functional; method in brief: as §2
[4] = tested on: Salmonella enterica; assay: Antibacterial activity against Salmonella enterica after 16 to 20 hrs by broth microdilution method; assay type: functional; method in brief: as §2
[5] = tested on: Staphylococcus aureus; assay: Antibacterial activity against methicillin-resistant Staphylococcus aureus after 16 to 20 hrs by broth microdilution method; assay type: functional; method in brief: as §1
[6] = tested on: Klebsiella pneumoniae; assay: Antibacterial activity against carbapenemase-producing Klebsiella pneumoniae after 16 to 20 hrs by broth microdilution method; assay type: functional; method in brief: as §2
[7] = tested on: Enterobacteriaceae; assay: Antibacterial activity against NDM-1-producing Enterobacteriaceae after 16 to 20 hrs by broth microdilution method; assay type: functional; method in brief: as §2
[8] = Hemolytic activity in sheep RBC after 1 hr; assay type: ADME, cell-based, Ovis aries, Erythrocyte; conditions: sheep red blood cells (erythrocytes)
Method in brief: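 Sheep RBCs suspended at 5% in PBS; 150 µL added to 50 µL compound dilutions (5120 to 10 µg/mL series). Incubated 1 h at 37 °C, then centrifuged; supernatant absorbance read at 540 nm. Lysis (%) = (A−A0)/(Atotal−A0)×100, with untreated 5% RBC as A0 and 0.1% Triton X-100 as total.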

[9] = tested on: Staphylococcus aureus; assay: Antibacterial activity against methicillin-resistant Staphylococcus aureus isolate M1 after 16 to 20 hrs by broth microdilution method; assay type: functional; method in brief: as §1
[10] = tested on: Staphylococcus aureus; assay: Antibacterial activity against methicillin-resistant Staphylococcus aureus isolate M2 after 16 to 20 hrs by broth microdilution method; assay type: functional; method in brief: as §1
[11] = tested on: Staphylococcus aureus; assay: Antibacterial activity against methicillin-resistant Staphylococcus aureus isolate M3 after 16 to 20 hrs by broth microdilution method; assay type: functional; method in brief: as §1
[12] = tested on: Staphylococcus aureus; assay: Antibacterial activity against methicillin-resistant Staphylococcus aureus isolate M4 after 16 to 20 hrs by broth microdilution method; assay type: functional; method in brief: as §1
[13] = tested on: Staphylococcus aureus; assay: Antibacterial activity against methicillin-resistant Staphylococcus aureus isolate M5 after 16 to 20 hrs by broth microdilution method; assay type: functional; method in brief: as §1
[14] = tested on: Staphylococcus aureus; assay: Antibacterial activity against methicillin-resistant Staphylococcus aureus isolate M6 after 16 to 20 hrs by broth microdilution method; assay type: functional; method in brief: as §1
[15] = tested on: Staphylococcus aureus; assay: Antibacterial activity against methicillin-resistant Staphylococcus aureus isolate M7 after 16 to 20 hrs by broth microdilution method; assay type: functional; method in brief: as §1
[16] = tested on: Staphylococcus aureus; assay: Antibacterial activity against methicillin-resistant Staphylococcus aureus isolate M8 after 16 to 20 hrs by broth microdilution method; assay type: functional; method in brief: as §1
[17] = tested on: Staphylococcus aureus; assay: Antibacterial activity against methicillin-resistant Staphylococcus aureus isolate M9 after 16 to 20 hrs by broth microdilution method; assay type: functional; method in brief: as §1
[18] = tested on: Staphylococcus aureus; assay: Antibacterial activity against methicillin-resistant Staphylococcus aureus isolate M10 after 16 to 20 hrs by broth microdilution method; assay type: functional; method in brief: as §1
[19] = tested on: Klebsiella pneumoniae; assay: Antibacterial activity against carbapenemase-producing Klebsiella pneumoniae isolate K1 after 16 to 20 hrs by broth microdilution method; assay type: functional; method in brief: as §2
[20] = tested on: Klebsiella pneumoniae; assay: Antibacterial activity against carbapenemase-producing Klebsiella pneumoniae isolate K2 after 16 to 20 hrs by broth microdilution method; assay type: functional; method in brief: as §2
[21] = tested on: Klebsiella pneumoniae; assay: Antibacterial activity against carbapenemase-producing Klebsiella pneumoniae isolate K3 after 16 to 20 hrs by broth microdilution method; assay type: functional; method in brief: as §2
[22] = tested on: Klebsiella pneumoniae; assay: Antibacterial activity against carbapenemase-producing Klebsiella pneumoniae isolate K4 after 16 to 20 hrs by broth microdilution method; assay type: functional; method in brief: as §2
[23] = tested on: Klebsiella pneumoniae; assay: Antibacterial activity against carbapenemase-producing Klebsiella pneumoniae isolate K5 after 16 to 20 hrs by broth microdilution method; assay type: functional; method in brief: as §2
[24] = tested on: Klebsiella pneumoniae; assay: Antibacterial activity against carbapenemase-producing Klebsiella pneumoniae isolate K6 after 16 to 20 hrs by broth microdilution method; assay type: functional; method in brief: as §2
[25] = tested on: Klebsiella pneumoniae; assay: Antibacterial activity against carbapenemase-producing Klebsiella pneumoniae isolate K7 after 16 to 20 hrs by broth microdilution method; assay type: functional; method in brief: as §2
[26] = tested on: Klebsiella pneumoniae; assay: Antibacterial activity against carbapenemase-producing Klebsiella pneumoniae isolate K8 after 16 to 20 hrs by broth microdilution method; assay type: functional; method in brief: as §2
[27] = tested on: Klebsiella pneumoniae; assay: Antibacterial activity against carbapenemase-producing Klebsiella pneumoniae isolate K9 after 16 to 20 hrs by broth microdilution method; assay type: functional; method in brief: as §2
[28] = tested on: Klebsiella pneumoniae; assay: Antibacterial activity against carbapenemase-producing Klebsiella pneumoniae isolate K10 after 16 to 20 hrs by broth microdilution method; assay type: functional; method in brief: as §2
[29] = tested on: Enterobacteriaceae; assay: Antibacterial activity against NDM-1-producing Enterobacteriaceae isolate N1 after 16 to 20 hrs by broth microdilution method; assay type: functional; method in brief: as §2
[30] = tested on: Enterobacteriaceae; assay: Antibacterial activity against NDM-1-producing Enterobacteriaceae isolate N2 after 16 to 20 hrs by broth microdilution method; assay type: functional; method in brief: as §2
[31] = tested on: Enterobacteriaceae; assay: Antibacterial activity against NDM-1-producing Enterobacteriaceae isolate N3 after 16 to 20 hrs by broth microdilution method; assay type: functional; method in brief: as §2
[32] = tested on: Enterobacteriaceae; assay: Antibacterial activity against NDM-1-producing Enterobacteriaceae isolate N4 after 16 to 20 hrs by broth microdilution method; assay type: functional; method in brief: as §2
[33] = tested on: Enterobacteriaceae; assay: Antibacterial activity against NDM-1-producing Enterobacteriaceae isolate N5 after 16 to 20 hrs by broth microdilution method; assay type: functional; method in brief: as §2
[34] = tested on: Enterobacteriaceae; assay: Antibacterial activity against NDM-1-producing Enterobacteriaceae isolate N6 after 16 to 20 hrs by broth microdilution method; assay type: functional; method in brief: as §2
[35] = tested on: Enterobacteriaceae; assay: Antibacterial activity against NDM-1-producing Enterobacteriaceae isolate N7 after 16 to 20 hrs by broth microdilution method; assay type: functional; method in brief: as §2
[36] = tested on: Enterobacteriaceae; assay: Antibacterial activity against NDM-1-producing Enterobacteriaceae isolate N8 after 16 to 20 hrs by broth microdilution method; assay type: functional; method in brief: as §2
[37] = tested on: Enterobacteriaceae; assay: Antibacterial activity against NDM-1-producing Enterobacteriaceae isolate N9 after 16 to 20 hrs by broth microdilution method; assay type: functional; method in brief: as §2
[38] = tested on: Enterobacteriaceae; assay: Antibacterial activity against NDM-1-producing Enterobacteriaceae isolate N10 after 16 to 20 hrs by broth microdilution method; assay type: functional; method in brief: as §2
[39] = tested on: Staphylococcus aureus; assay: Induction of cytoplasmic membrane depolarization in Staphylococcus aureus ATCC 29213 at 20 ug/ml measured every 2 mins for 12 mins by diSC35 staining based fluorescence assay; assay type: functional, organism-based
Method in brief: (§3)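 Mid-log cells (4–6 h) pelleted, washed and resuspended (~10^8 CFU/mL) in PBS for S. aureus, or in 5 mM HEPES, 5 mM glucose and 100 mM KCl (1:1:1) for E. coli. Preloaded with diSC35 (10 µM, 50 µL), 30 min for S. aureus and 40 min plus EDTA (200 µM, 50 µL) for E. coli. Baseline read 8 min (ex 622/em 670 nm), then compound added to 20 µg/mL final and read every 2 min for 12 min. Water control.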

[40] = tested on: Escherichia coli; assay: Induction of cytoplasmic membrane depolarization in Escherichia coli ATCC 25922 at 20 ug/ml measured every 2 mins for 12 mins by diSC35 staining based fluorescence assay; assay type: functional, organism-based; method in brief: as §3
[41] = tested on: Staphylococcus aureus; assay: Induction of inner membrane permeabilization in Staphylococcus aureus ATCC 29213 at 20 ug/ml measured every 2 mins for 12 mins by propidium iodide staining based fluorescence assay; assay type: functional, organism-based
Method in brief: (§4)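 Mid-log cells (~10^8 CFU/mL) pre-incubated with propidium iodide (10 µM, 50 µL), 30 min for S. aureus and 40 min for E. coli. Fluorescence (ex 535/em 617 nm) read for 8 min, then compound added to 20 µg/mL final and monitored every 2 min for 12 min. Water-treated control.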

[42] = tested on: Escherichia coli; assay: Induction of inner membrane permeabilization in Escherichia coli ATCC 25922 at 20 ug/ml measured every 2 mins for 12 mins by propidium iodide staining based fluorescence assay; assay type: functional, organism-based; method in brief: as §4
[43] = tested on: Escherichia coli; assay: Induction of outer membrane permeabilization in Escherichia coli ATCC 25922 at 20 ug/ml measured every 2 mins for 12 mins by NPN staining based fluorescence assay; assay type: functional, organism-based
Method in brief: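 Mid-log E. coli (~10^8 CFU/mL) in black plates pre-incubated about 40 min with NPN (10 µM, 50 µL). Baseline read 8 min (ex 350/em 420 nm), then compound added to 20 µg/mL final and fluorescence followed every 2 min for 12 min. Water-treated control.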

CCCCCCCCN(CCCCCCCC)C(=O)[C@@H](N)CO.Cl
4 µg/mL: MIC [1] | MIC [9] | MIC [10] | MIC [11] | MIC [12] | MIC [13] | MIC [14] | MIC [16] | MIC [17]
16 µg/mL: MIC [7] | MIC [31] | MIC [32] | MIC [33] | MIC [34]
8 µg/mL: MIC [3] | MIC [4]
> 1000 µg/mL: HC50 at 1 h [8]
active: Activity [39] | Activity [40] | Activity [41] | Activity [42] | Activity [43]
2 µg/mL: MIC [2] | MIC [5] | MIC [15] | MIC [18]
32 µg/mL: MIC [6] | MIC [19] | MIC [20] | MIC [21] | MIC [22] | MIC [23] | MIC [24] | MIC [25] | MIC [26] | MIC [27] | MIC [28] | MIC [29] | MIC [30] | MIC [35] | MIC [36] | MIC [37] | MIC [38]
